Results: ChEMBL document CHEMBL1150802, “Ampicillin-resistant non-beta-lactamase-producing Haemophilus influenzae in Spain: recent emergence of clonal isolates with increased resistance to cefotaxime and cefixime” (2007)
≈ marks a conversion by molar mass, not a printed value.

Tests used:
Assay type in all cases: functional
Haemophilus influenzae [1] = assay: Antibacterial activity against beta-lactamase nonproducing ampicillin susceptible Haemophilus influenzae isolate by broth microdilution method
Procedure, shortened: (§1)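 Clinical isolates were tested by broth microdilution in Haemophilus test medium following CLSI guidelines, with H. influenzae ATCC 49247 as the QC strain. β-Lactamase was detected by chromogenic nitrocefin test. ftsI was PCR-amplified and sequenced across nt 936–1640 (aa 327–540). Classes: BLNAS (no mechanism), BLNAR (ftsI substitutions), BLPAR (β-lactamase only), BLPACR (both). Agents tested were amoxicillin, amoxicillin-clavulanate (2:1), cefaclor, cefuroxime, cefotaxime and cefixime.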

Haemophilus influenzae [2] = assay: Antibacterial activity against beta-lactamase producing amoxicillin-clavulanic acid-resistant Haemophilus influenzae isolate assessed as percent resistant isolates by broth microdilution method; procedure, shortened: as §1
Haemophilus influenzae [3] = assay: Antibacterial activity against beta-lactamase nonproducing ampicillin susceptible Haemophilus influenzae isolate assessed as percent resistant isolates by broth microdilution method; procedure, shortened: as §1
Haemophilus influenzae [4] = assay: Antibacterial activity against beta-lactamase nonproducing ampicillin resistant Haemophilus influenzae isolate assessed as percent resistant isolates by broth microdilution method; procedure, shortened: as §1
Haemophilus influenzae [5] = assay: Antibacterial activity against beta-lactamase nonproducing ampicillin resistant Haemophilus influenzae isolate assessed as percent susceptible isolates by broth microdilution method; procedure, shortened: as §1
Haemophilus influenzae [6] = assay: Antibacterial activity against Haemophilus influenzae group IIb isolates with ftsI gene mutation by broth microdilution method; procedure, shortened: as §1
Haemophilus influenzae [7] = assay: Antibacterial activity against beta-lactamase nonproducing ampicillin resistant Haemophilus influenzae isolate by broth microdilution method; procedure, shortened: as §1
Haemophilus influenzae [8] = assay: Antibacterial activity against beta-lactamase positive ampicillin resistant Haemophilus influenzae isolate by broth microdilution method; procedure, shortened: as §1
Haemophilus influenzae [9] = assay: Antibacterial activity against beta-lactamase producing amoxicillin-clavulanic acid-resistant Haemophilus influenzae isolate by broth microdilution method; procedure, shortened: as §1
Haemophilus influenzae [10] = assay: Antibacterial activity against beta-lactamase positive ampicillin resistant Haemophilus influenzae isolate assessed as percent resistant isolates by broth microdilution method; procedure, shortened: as §1
Haemophilus influenzae [11] = assay: Antibacterial activity against Haemophilus influenzae group IIc isolates with ftsI gene mutation by broth microdilution method; procedure, shortened: as §1
Haemophilus influenzae [12] = assay: Antibacterial activity against beta-lactamase nonproducing ampicillin susceptible Haemophilus influenzae isolate assessed as percent susceptible isolates by broth microdilution method
Procedure, shortened: (§2)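 Broth microdilution in Haemophilus test medium per CLSI guidelines on clinical isolates, with H. influenzae ATCC 49247 as quality-control strain; β-lactamase production detected by nitrocefin chromogenic cephalosporin test; isolates classed by β-lactamase status and ftsI (PBP 3) sequencing of amino acids 327 to 540. Agents tested: amoxicillin, amoxicillin-clavulanic acid (2:1), cefaclor, cefuroxime, cefotaxime, cefixime.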

Haemophilus influenzae [13] = assay: Antibacterial activity against Haemophilus influenzae group IIa isolates with ftsI gene mutation by broth microdilution method; procedure, shortened: as §1
Haemophilus influenzae [14] = assay: Antibacterial activity against Haemophilus influenzae group IId isolates with ftsI gene mutation by broth microdilution method; procedure, shortened: as §1
Haemophilus influenzae [15] = assay: Antibacterial activity against Haemophilus influenzae group III-like isolates with ftsI gene mutation by broth microdilution method; procedure, shortened: as §1
Haemophilus influenzae [16] = assay: Antibacterial activity against beta-lactamase producing amoxicillin-clavulanic acid-resistant Haemophilus influenzae isolate assessed as percent susceptible isolates by broth microdilution method; procedure, shortened: as §2
Haemophilus influenzae [17] = assay: Antibacterial activity against Haemophilus influenzae group I isolates with ftsI gene mutation by broth microdilution method; procedure, shortened: as §1

| Compound | MIC50 (Haemophilus influenzae [1]) [µg/mL] | MIC90 (Haemophilus influenzae [1]) [µg/mL] | Activity (Haemophilus influenzae [2]) [%] | Activity (Haemophilus influenzae [3]) [%] | Activity (Haemophilus influenzae [4]) [%] | Activity (Haemophilus influenzae [5]) [%] | MIC50 (Haemophilus influenzae [6]) [µg/mL] | MIC90 (Haemophilus influenzae [6]) [µg/mL] | MIC50 (Haemophilus influenzae [7]) [µg/mL] | MIC90 (Haemophilus influenzae [7]) [µg/mL] | MIC90 (Haemophilus influenzae [8]) [µg/mL] | MIC50 (Haemophilus influenzae [9]) [µg/mL] | MIC90 (Haemophilus influenzae [9]) [µg/mL] | Activity (Haemophilus influenzae [10]) [%] | MIC50 (Haemophilus influenzae [11]) [µg/mL] | MIC90 (Haemophilus influenzae [11]) [µg/mL] | Activity (Haemophilus influenzae [12]) [%] | MIC50 (Haemophilus influenzae [13]) [µg/mL] | MIC90 (Haemophilus influenzae [13]) [µg/mL] | MIC50 (Haemophilus influenzae [14]) [µg/mL] | further results |
| --- | --- | --- | --- | --- | --- | --- | --- | --- | --- | --- | --- | --- | --- | --- | --- | --- | --- | --- | --- | --- | --- |
| C=CC1=C(C(=O)O)N2C(=O)[C@@H](NC(=O)/C(=N\OCC(=O)O)c3csc(N)n3)[C@H]2SC1 [CEFIXIME] | 0.06 (≈ 0.132 µM) | 0.06 (≈ 0.132 µM) | 0 | 0 | 1 | 99 | 0.06 (≈ 0.132 µM) | 0.12 (≈ 0.265 µM) | 0.06 (≈ 0.132 µM) | 0.25 (≈ 0.551 µM) | 0.06 (≈ 0.132 µM) | 0.06 | 0.12 | 0 | 0.06 (≈ 0.132 µM) | 0.12 (≈ 0.265 µM) | 100 | 0.06 (≈ 0.132 µM) | 0.25 (≈ 0.551 µM) | 0.06 (≈ 0.132 µM) | MIC50 (Haemophilus influenzae [8]): ≤ 0.01 µg/mL; MIC90 (Haemophilus influenzae [14]): 0.12 µg/mL (≈ 0.265 µM); MIC50 (Haemophilus influenzae [15]): 1 µg/mL (≈ 2.21 µM); MIC90 (Haemophilus influenzae [15]): 4 µg/mL (≈ 8.82 µM); Activity (Haemophilus influenzae [16]): 100%; MIC (Haemophilus influenzae [17]): 0.06 µg/mL (≈ 0.132 µM); MIC50 (Haemophilus influenzae [17]): 0.06 µg/mL (≈ 0.132 µM); MIC90 (Haemophilus influenzae [17]): 0.12 µg/mL (≈ 0.265 µM) |
| CO/N=C(\C(=O)N[C@@H]1C(=O)N2C(C(=O)O)=C(COC(C)=O)CS[C@H]12)c1csc(N)n1 [CEFOTAXIME] | ≤ 0.01 | 0.06 (≈ 0.132 µM) | 0 | 0 | 1 | 99 | 0.06 (≈ 0.132 µM) | 0.12 (≈ 0.263 µM) | 0.06 (≈ 0.132 µM) | 0.25 (≈ 0.549 µM) | 0.06 (≈ 0.132 µM) | 0.03 | 0.06 | 0 | 0.06 (≈ 0.132 µM) | 0.12 (≈ 0.263 µM) | 100 | 0.06 (≈ 0.132 µM) | 0.25 (≈ 0.549 µM) | 0.03 (≈ 0.0659 µM) | MIC (Haemophilus influenzae [1]): ≤ 0.01 µg/mL; MIC90 (Haemophilus influenzae [14]): 0.12 µg/mL (≈ 0.263 µM); MIC50 (Haemophilus influenzae [15]): 0.5 µg/mL (≈ 1.1 µM); MIC90 (Haemophilus influenzae [15]): 4 µg/mL (≈ 8.78 µM); Activity (Haemophilus influenzae [16]): 100%; MIC50 (Haemophilus influenzae [17]): 0.03 µg/mL (≈ 0.0659 µM); MIC90 (Haemophilus influenzae [17]): 0.12 µg/mL (≈ 0.263 µM) |
| CO/N=C(\C(=O)N[C@@H]1C(=O)N2C(C(=O)O)=C(COC(N)=O)CS[C@H]12)c1ccco1 [CEFUROXIME] | 0.5 (≈ 1.18 µM) | 1 (≈ 2.36 µM) | 0 | 0 | 2 | 98 | 2 (≈ 4.71 µM) | 2 (≈ 4.71 µM) | 2 (≈ 4.71 µM) | 4 (≈ 9.43 µM) | 1 (≈ 2.36 µM) | 1 | 2 | 0 | 2 (≈ 4.71 µM) | 2 (≈ 4.71 µM) | 100 | 2 (≈ 4.71 µM) | 4 (≈ 9.43 µM) | 0.5 (≈ 1.18 µM) | MIC50 (Haemophilus influenzae [8]): 1 µg/mL (≈ 2.36 µM); MIC (Haemophilus influenzae [14]): 0.5 µg/mL (≈ 1.18 µM); MIC90 (Haemophilus influenzae [14]): 4 µg/mL (≈ 9.43 µM); MIC50 (Haemophilus influenzae [15]): 4 µg/mL (≈ 9.43 µM); MIC90 (Haemophilus influenzae [15]): 8 µg/mL (≈ 18.9 µM); Activity (Haemophilus influenzae [16]): 100%; MIC (Haemophilus influenzae [17]): 0.5 µg/mL (≈ 1.18 µM); MIC50 (Haemophilus influenzae [17]): 0.5 µg/mL (≈ 1.18 µM); MIC90 (Haemophilus influenzae [17]): 2 µg/mL (≈ 4.71 µM) |
